# Test results: ChEMBL document CHEMBL4765239, “Discovery of a Novel Highly Selective Histamine H4 Receptor Antagonist for the Treatment of Atopic Dermatitis” (J Med Chem, 2018)
# Tested on: not listed separately
# Experiment: Intrinsic clearance in human liver microsomes at 5 uM incubated upto 30 mins in presence of NADPH by UPLC-UV analysis
# Format: ADME, Microsome
# Settings: read-out: CLH
# Method in brief: (§1)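 Test compound at 5 µM incubated with pooled CD-1 mouse or human liver microsomes plus 1 mM NADPH. Remaining compound measured by UPLC-UV at 0, 10, 20 and 30 min. CLint derived from the first-order elimination rate constant, normalized to microsomal protein.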
row,SMILES,microsomal CLint at 5 µM [µL/min/mg]
1,CN1CCN(c2nc3ncc(C#N)cc3n3cnnc23)CC1,3.49
2,CN1CCN(c2cc3ccc(Cl)cc3n3cnnc23)CC1,0.86
3,Cc1c(Br)cnc2nc(N3CCN(C)CC3)c3nncn3c12,3.84
4,CN1CCN(c2nc3ccc([N+](=O)[O-])cc3n3cnnc23)CC1,2.63
5,CN1CCN(c2nc3cccnc3n3cnnc23)CC1,8.21

# Other lines, results leading:
row,microsomal CLint at 5 µM [µL/min/mg],SMILES
1,3.28,CCOc1nc2nc(N3CCN(C)CC3)c3nncn3c2cc1Cl
2,5.72,CN1CCN(c2nc3nc(OCC(F)(F)F)c(Cl)cc3n3cnnc23)CC1
3,2.81,CN1CCN(c2nc3ncc(I)cc3n3cnnc23)CC1
4,2.55,CN1CCN(c2nc3nc(Cl)c(Cl)cc3n3cnnc23)CC1

# Tested on: not listed separately
# Experiment: Intrinsic clearance in CD1 mouse liver microsomes at 5 uM incubated upto 30 mins in presence of NADPH by UPLC-UV analysis
# Format: ADME, Microsome
# Settings: read-out: CLH
# Method in brief: as §1
row,SMILES,microsomal CLint at 5 µM [µL/min/mg]
1,CN1CCN(c2nc3ncc(C#N)cc3n3cnnc23)CC1,2.8
2,CN1CCN(c2cc3ccc(Cl)cc3n3cnnc23)CC1,8.43
3,Cc1c(Br)cnc2nc(N3CCN(C)CC3)c3nncn3c12,7.62
4,CN1CCN(c2nc3ccc([N+](=O)[O-])cc3n3cnnc23)CC1,10.4
5,CN1CCN(c2nc3cccnc3n3cnnc23)CC1,50.2

# Results, then the molecule that gave them:
row,microsomal CLint at 5 µM [µL/min/mg],SMILES
1,3.56,CCOc1nc2nc(N3CCN(C)CC3)c3nncn3c2cc1Cl
2,4.94,CN1CCN(c2nc3nc(OCC(F)(F)F)c(Cl)cc3n3cnnc23)CC1
3,3.74,CN1CCN(c2nc3ncc(I)cc3n3cnnc23)CC1
4,5.28,CN1CCN(c2nc3nc(Cl)c(Cl)cc3n3cnnc23)CC1

# Tested on: not listed separately
# Experiment: Solubility of compound in SGF at pH 1.2 incubated for 2 hrs by UPLC-UV analysis
# Format: physicochemical
# Settings: not given
# Method in brief: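 Compound incubated at 37 °C in FaSSIF (pH 6.5) for 0.5 h or in SGF (pH 1.2) for 2 h. Filtered through 0.45 µm, concentration measured by UPLC-UV.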
row,SMILES,solubility at 2 h [µg/mL]
1,CN1CCN(c2nc3ncc(C#N)cc3n3cnnc23)CC1,1740
2,CN1CCN(c2cc3ccc(Cl)cc3n3cnnc23)CC1,> 2000
3,Cc1c(Br)cnc2nc(N3CCN(C)CC3)c3nncn3c12,1800
4,CN1CCN(c2nc3ccc([N+](=O)[O-])cc3n3cnnc23)CC1,1900
5,CN1CCN(c2nc3cccnc3n3cnnc23)CC1,1920

# Further lines, results first:
row,solubility at 2 h [µg/mL],SMILES
1,1250,CN1CCN(c2nc3ncc(I)cc3n3cnnc23)CC1
2,1950,CN1CCN(c2nc3nc(Cl)c(Cl)cc3n3cnnc23)CC1

# Target: Histamine H3 receptor (Homo sapiens, UniProt Q9Y5N1)
# Experiment: Displacement of [3H]-N-alpha-methylhistamine from recombinant human histamine H3 receptor expressed in CHO-K1 cell membranes measured after 30 mins by microbeta scintillation counting method
# Set-up: species or system Cell membrane
# Settings: not given
# Method in brief: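 Competitive binding on CHO-K1 membranes expressing human H3R ([3H]Nα-methylhistamine) or mouse H4R ([3H]histamine). Run in 50 mM Tris-HCl pH 7.4 for 30 min at 27 °C, then filtered onto 0.5% PEI-treated glass fiber and washed three times with ice-cold buffer. Bound radioactivity read by liquid scintillation counting.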
# Sequence of Histamine H3 receptor (Q9Y5N1 whole entry): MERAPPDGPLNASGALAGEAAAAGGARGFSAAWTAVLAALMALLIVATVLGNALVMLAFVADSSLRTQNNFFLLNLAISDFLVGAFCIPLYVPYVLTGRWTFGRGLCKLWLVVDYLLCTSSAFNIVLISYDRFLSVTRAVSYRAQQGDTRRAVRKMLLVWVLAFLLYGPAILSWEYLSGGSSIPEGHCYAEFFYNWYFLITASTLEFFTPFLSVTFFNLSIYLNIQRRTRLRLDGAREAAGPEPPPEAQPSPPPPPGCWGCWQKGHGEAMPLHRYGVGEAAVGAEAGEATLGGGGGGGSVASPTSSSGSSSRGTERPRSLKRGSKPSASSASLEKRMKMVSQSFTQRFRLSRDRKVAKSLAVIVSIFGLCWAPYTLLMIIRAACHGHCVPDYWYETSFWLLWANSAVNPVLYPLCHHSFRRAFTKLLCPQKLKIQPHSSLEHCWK
row,IC50 [µM],SMILES
1,24,Cc1c(Br)cnc2nc(N3CCN(C)CC3)c3nncn3c12
2,41,CN1CCN(c2nc3ccc([N+](=O)[O-])cc3n3cnnc23)CC1

row,SMILES,IC50 [µM]
1,CN1CCN(c2cc3ccc(Cl)cc3n3cnnc23)CC1,> 100

# Tested on: not listed separately
# Experiment: Solubility of compound in FaSSIF at pH 6.5 incubated for 0.5 hrs by UPLC-UV analysis
# Settings: not given
row,SMILES,solubility at 0.5 h [µg/mL]
1,CN1CCN(c2nc3ncc(C#N)cc3n3cnnc23)CC1,417
2,CN1CCN(c2cc3ccc(Cl)cc3n3cnnc23)CC1,> 2000
3,Cc1c(Br)cnc2nc(N3CCN(C)CC3)c3nncn3c12,583
4,CN1CCN(c2nc3ccc([N+](=O)[O-])cc3n3cnnc23)CC1,80.2
5,CN1CCN(c2nc3cccnc3n3cnnc23)CC1,> 2000

# The next lines start with the values.
row,solubility at 0.5 h [µg/mL],SMILES
1,126,CN1CCN(c2nc3ncc(I)cc3n3cnnc23)CC1
2,163,CN1CCN(c2nc3nc(Cl)c(Cl)cc3n3cnnc23)CC1

# Target: Histamine H4 receptor (Homo sapiens, UniProt Q9H3N8)
# Experiment: Displacement of [3H]-histamine from recombinant human histamine H4 receptor expressed in CHO-K1 cell membranes measured after 30 mins by microbeta scintillation counting method
# Set-up: species or system Cell membrane
# Settings: not given
row,IC50 [µM],SMILES
1,0.52,CCOc1nc2nc(N3CCN(C)CC3)c3nncn3c2cc1Cl
2,0.17,CN1CCN(c2nc3ccc([N+](=O)[O-])cc3n3cnnc23)CC1
3,3,CN1CCN(c2nc3cccnc3n3cnnc23)CC1

row,SMILES,IC50 [µM]
1,CN1CCN(c2cc3ccc(Cl)cc3n3cnnc23)CC1,6.2
